# pIC50: −log10 of the molar value.
# Assays:
# Format in all cases: cell-based
# Oocyte [1] = assay: Inhibition of human aquaporin 4 M23 isoform expressed in Xenopus laevis oocytes at 20 uM
# Outline: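 Oocytes injected with 30 nL hAQP4b cRNA (0.1 µg/µL) or water sham, cultured 48 h at 18 C in MBS. Exposure to 20 µM compound (0.1% DMSO) for 2 h, then hypotonic challenge by dilution with buffer-free solution of matching inhibitor/DMSO. Oocyte area imaged each 60 s for 4 min, converted to volume. Osmotic permeability-based percent inhibition versus blank and sham; single-tail ANOVA, P < 0.05.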
# [2] = (§1) Inhibition of human aquaporin 4 M23 isoform expressed in Xenopus laevis oocytes; settings: oocyte
# Outline: (§2)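 hAQP4b cRNA (0.1 µg/µL, 30 nL) or water (sham) injected into oocytes, kept 48 h at 18 C in MBS. Oocytes preincubated 2 h with ligand at 0.1, 1, 5, 10, 20 or 100 µM, 0.1% DMSO final, then diluted with buffer-free hypotonic solution. Swelling imaged every 60 s up to 4 min; n = 5 oocytes. Percent inhibition relative to blank and sham Pf fit sigmoidally for apparent IC50.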
# Oocyte [3] = assay: as §1; outline: as §2
Compound,inhibition (Oocyte [1]) [%],pIC50 [2],Imax (Oocyte [3]) [%]
CC1(C)O[C@@H]2[C@@H](CO[C@@]3(COS(N)(=O)=O)OC(C)(C)O[C@@H]23)O1 [TOPIRAMATE],67,5.00,75
CC(=O)Nc1nnc(S(N)(=O)=O)s1 [ACETAZOLAMIDE],78,6.07,86
NS(=O)(=O)Cc1noc2ccccc12 [ZONISAMIDE],48,5.48,48
CCCC(CCC)C(=O)O,40,,
NC(=O)N1c2ccccc2CC(=O)c2ccccc21,33,,
Nc1nnc(-c2cccc(Cl)c2Cl)c(N)n1 [LAMOTRIGINE],54,5.09,64
NC(=O)N1c2ccccc2C2OC2c2ccccc21 (stereo not drawn),40,,
O=C1NC(=O)C(c2ccccc2)(c2ccccc2)N1 [PHENYTOIN],58,5.01,60

# From ChEMBL document CHEMBL1151775, “Inhibition of aquaporin 4 by antiepileptic drugs” (Bioorg Med Chem, 2009)
